Experimental data as given in ChEMBL document CHEMBL1629499, “Synthesis, crystal structure and biological evaluation of novel 2-(5-(hydroxymethyl)-3-phenyl-1H-pyrazol-1-yl)-1-phenylethanol derivatives” (Eur J Med Chem, 2010).
Calls of active or inactive are those of the source. The rule behind the calls is not given here.

Experiments:
Type in all cases: functional, cell-based
[1] = test system: A549; assay: Anticancer activity against human A549 cells assessed as upregulation of LC3-2 expression at 60 uM after 48 hrs by Western blot analysis
Outline: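 After 48 h treatment, A549 cells washed in ice-cold PBS and lysed in 0.5% SDS buffer (25 mM Tris-HCl pH 7.5, EDTA, NaCl, PMSF, protease inhibitors). Protein measured by Bradford. Equal protein run on 15% SDS-PAGE, transferred to PVDF, probed overnight at 4 °C with primary antibody, β-actin as loading control. HRP secondary, chemiluminescent detection on film, bands quantified by densitometry.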

[2] = test system: A549; assay: Induction of apoptosis in human A549 cells assessed as morphological changes at 60 uM after 48 hrs by Hoechst 33258 staining-based fluorescence microscopy
Outline: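 A549 cells exposed 48 h, stained with Hoechst 33258 and examined by fluorescence microscopy for chromatin condensation and nuclear DNA fragmentation.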

[3] = test system: A549; assay: Induction of necrosis in human A549 cells assessed as LDH release at 60 uM after 48 hrs
Outline: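 LDH activity measured in culture medium of A549 cells after 48 h exposure and compared with control cells.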

[4] = test system: A549; assay: Anticancer activity against human A549 cells assessed as cell viability at 60 uM after 48 hrs by phase contrast microscopy
Outline: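 A549 lung cancer cells grown in RPMI 1640 with 10% bovine calf serum and 80 U/ml gentamicin at 37 °C, 5% CO2, seeded at 6250/cm². After 48 h exposure, cells inspected by phase contrast microscopy for morphology and cell number.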

[5] = test system: A549; assay: Cell cycle arrest in human A549 cells assessed as accumulation in G1 phase at 60 uM after 48 hrs using propidium iodide staining by flow cytometry (reference value: 22%)

| Structure (SMILES) | Activity [1] | Activity [2] | Activity [3] | Activity [4] | Activity [5] |
| --- | --- | --- | --- | --- | --- |
| OCc1cc(-c2ccccc2)nn1CC(O)c1ccc(Cl)cc1 (stereo unspecified) | Active | inactive | inactive | – | – |
| COc1ccc(C(O)Cn2nc(-c3ccc(Cl)cc3)cc2CO)cc1 (stereo unspecified) | – | – | – | inactive | – |
| COc1ccc(-c2cc(CO)n(CC(O)c3ccccc3)n2)cc1 (stereo unspecified) | – | – | – | inactive | – |
| COc1ccc(C(O)Cn2nc(-c3ccccc3)cc2CO)cc1 (stereo unspecified) | – | – | – | inactive | – |
| OCc1cc(-c2ccc(Cl)cc2)nn1CC(O)c1ccccc1 (stereo unspecified) | – | – | – | inactive | – |
| OCc1cc(-c2ccc(Cl)cc2)nn1CC(O)c1ccc(Cl)cc1 (stereo unspecified) | Active | inactive | inactive | – | – |
| COc1ccc(-c2cc(CO)n(CC(O)c3ccc(Cl)cc3)n2)cc1 (stereo unspecified) | Active | inactive | inactive | – | inactive |
| COc1ccc(-c2cc(CO)n(CC(O)c3ccc(OC)cc3)n2)cc1 (stereo unspecified) | – | – | – | inactive | – |
| OCc1cc(-c2ccccc2)nn1CC(O)c1ccccc1 (stereo unspecified) | – | – | – | inactive | – |
